Measured values from ChEMBL document CHEMBL4673248, “Discovery and Characterization of BAY 1214784, an Orally Available Spiroindoline Derivative Acting as a Potent and Selective Antagonist of the Human Gonadotropin-Releasing Hormone Receptor as Proven in a First-In-Human Study in Postmenopausal Women” (J Med Chem, 2020).
Converted amounts (≈) assume the structure as drawn.

How the values were obtained:
[1] = Half life in Wistar rat at 0.5 mg/kg, iv by LC-MS/MS analysis; type: ADME, organism-based; details: in vivo
[2] = Clearance in dog hepatocytes; type: ADME, cell-based, Canis lupus familiaris, Hepatocyte
[3] = Clearance in human hepatocytes; type: ADME, cell-based, Hepatocyte
[4] = Maximum oral bioavailability in human hepatocytes; type: ADME, Hepatocyte; details: read-out: Fmax
Cytochrome P450 2D6 = Cytochrome P450 2D6 (Homo sapiens, UniProt P10635); test: Inhibition of CYP2D6 in human liver microsomes using dextromethorphan as substrate by LC-MS/MS analysis; type: ADME
Chain of Cytochrome P450 2D6 (P10635 whole entry): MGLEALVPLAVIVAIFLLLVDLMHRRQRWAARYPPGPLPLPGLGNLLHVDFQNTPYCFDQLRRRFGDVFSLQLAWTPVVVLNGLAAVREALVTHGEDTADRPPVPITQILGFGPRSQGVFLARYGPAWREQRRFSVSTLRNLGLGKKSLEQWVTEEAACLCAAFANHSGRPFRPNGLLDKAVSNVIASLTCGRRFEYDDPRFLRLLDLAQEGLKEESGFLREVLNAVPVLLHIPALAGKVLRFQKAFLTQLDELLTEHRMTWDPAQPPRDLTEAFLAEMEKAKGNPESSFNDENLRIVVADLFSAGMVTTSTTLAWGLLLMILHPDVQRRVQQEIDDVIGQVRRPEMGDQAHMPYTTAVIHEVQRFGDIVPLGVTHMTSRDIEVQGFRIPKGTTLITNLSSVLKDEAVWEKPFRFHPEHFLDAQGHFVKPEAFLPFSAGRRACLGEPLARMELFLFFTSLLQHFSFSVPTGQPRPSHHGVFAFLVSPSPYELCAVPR

[5] = target: T1, Gonadotropin-releasing hormone receptor (Homo sapiens, UniProt P30968); test: Inhibition of Tag-lite green-labeled agonist binding to terbium fluorophore-labeled human N-terminal SNAP-tag GnRh receptor expressed in HEK293 cells by TR-FRET assay; type: cell-based
T1 sequence (P30968 whole entry): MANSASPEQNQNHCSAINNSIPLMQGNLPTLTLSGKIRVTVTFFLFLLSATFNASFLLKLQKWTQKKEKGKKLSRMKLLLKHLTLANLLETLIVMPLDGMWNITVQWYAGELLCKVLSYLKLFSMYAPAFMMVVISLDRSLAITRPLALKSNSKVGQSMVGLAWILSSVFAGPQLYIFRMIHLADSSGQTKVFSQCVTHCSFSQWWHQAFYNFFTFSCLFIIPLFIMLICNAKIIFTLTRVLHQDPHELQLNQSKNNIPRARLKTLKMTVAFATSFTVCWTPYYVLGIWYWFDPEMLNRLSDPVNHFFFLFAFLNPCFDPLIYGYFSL
Method in brief: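 Frozen transiently transfected HEK293 with Tb-labelled SNAP-tag hGnRH-R, 5.6 × 10^4 cells/well in Tag-lite buffer. Green-labelled agonist 4 nM. Nonspecific wells received buserelin 10 µM. Incubated 60 min at rt, TR-FRET 520/495 nm ratio read.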

Cytochrome P450 3A4 = Cytochrome P450 3A4 (Homo sapiens, UniProt P08684); test: Inhibition of CYP3A4 in human liver microsomes using […] as substrate by LC-MS/MS analysis; type: ADME
Chain of Cytochrome P450 3A4 (P08684 whole entry): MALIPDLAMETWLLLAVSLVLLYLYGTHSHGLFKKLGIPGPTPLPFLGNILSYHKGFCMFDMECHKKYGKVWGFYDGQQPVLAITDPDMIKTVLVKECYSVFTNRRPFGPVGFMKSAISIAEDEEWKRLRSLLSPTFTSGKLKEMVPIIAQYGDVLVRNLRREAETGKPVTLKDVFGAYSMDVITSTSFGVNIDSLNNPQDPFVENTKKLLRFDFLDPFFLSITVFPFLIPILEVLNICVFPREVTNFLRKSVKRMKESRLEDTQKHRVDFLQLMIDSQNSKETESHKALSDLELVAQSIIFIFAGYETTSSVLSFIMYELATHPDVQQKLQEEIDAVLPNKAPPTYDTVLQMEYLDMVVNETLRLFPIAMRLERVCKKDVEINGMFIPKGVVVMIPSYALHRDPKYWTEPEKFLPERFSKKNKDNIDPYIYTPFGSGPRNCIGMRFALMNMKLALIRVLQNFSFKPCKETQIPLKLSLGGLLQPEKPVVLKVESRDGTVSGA

Cytochrome P450 2C9 = Cytochrome P450 2C9 (Homo sapiens, UniProt P11712); test: Inhibition of CYP2C9 in human liver microsomes using diclofenac as substrate by LC-MS/MS analysis; type: ADME
Chain of Cytochrome P450 2C9 (P11712 whole entry): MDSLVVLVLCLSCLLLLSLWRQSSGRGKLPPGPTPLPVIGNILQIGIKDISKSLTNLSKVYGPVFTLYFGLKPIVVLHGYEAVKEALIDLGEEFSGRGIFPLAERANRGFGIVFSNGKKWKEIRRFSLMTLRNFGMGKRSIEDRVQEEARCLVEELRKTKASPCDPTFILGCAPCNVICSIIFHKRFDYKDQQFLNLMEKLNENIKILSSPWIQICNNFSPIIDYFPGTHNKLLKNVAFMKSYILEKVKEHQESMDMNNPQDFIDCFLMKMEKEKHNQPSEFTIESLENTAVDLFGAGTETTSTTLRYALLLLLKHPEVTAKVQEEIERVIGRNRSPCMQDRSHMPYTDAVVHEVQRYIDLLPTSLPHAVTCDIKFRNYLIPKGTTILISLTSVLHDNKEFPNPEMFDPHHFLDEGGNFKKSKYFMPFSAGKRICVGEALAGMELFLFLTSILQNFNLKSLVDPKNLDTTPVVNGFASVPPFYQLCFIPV

[6] = Clearance in dog liver microsomes; type: ADME, Canis lupus familiaris, Microsome
[7] = Apparent permeability across apical to basolateral side in human Caco2 cells at 2 uM measured after 2 hrs by LC-MS/MS analysis; type: ADME, cell-based; details: Caco-2
Method in brief: (§1)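 Caco-2 monolayers grown 15 d, integrity checked by TEER. Compound 2 µM added apical or basolateral in FCS-free HEPES carbonate buffer pH 7.2, incubated 2 h at 37 °C. Both compartments sampled before and after, analysed by LC-MS/MS after MeOH precipitation. Papp computed from receiver peak area, surface area and time. Efflux ratio taken as Papp B–A/Papp A–B.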

[8] = target: Mitogen-activated protein kinase 3 (Homo sapiens, UniProt P27361); test: Inhibition of MAPK3 (unknown origin)
Chain of Mitogen-activated protein kinase 3 (P27361 whole entry): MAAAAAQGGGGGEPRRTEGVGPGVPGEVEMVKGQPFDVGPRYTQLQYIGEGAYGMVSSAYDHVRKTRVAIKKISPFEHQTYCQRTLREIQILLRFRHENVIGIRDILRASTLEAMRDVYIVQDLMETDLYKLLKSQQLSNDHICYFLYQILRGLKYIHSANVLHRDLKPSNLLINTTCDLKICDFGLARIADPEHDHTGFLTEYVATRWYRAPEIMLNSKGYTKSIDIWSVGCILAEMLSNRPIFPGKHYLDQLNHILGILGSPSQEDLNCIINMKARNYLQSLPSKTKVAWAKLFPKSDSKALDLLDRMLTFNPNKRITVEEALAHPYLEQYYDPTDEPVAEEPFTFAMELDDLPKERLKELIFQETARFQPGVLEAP

[9] = target: Voltage-gated inwardly rectifying potassium channel KCNH2 (Homo sapiens, UniProt Q12809); test: Inhibition of human ERG expressed in HEK293 cells assessed as reduction in channel inward tail current by whole cell voltage clamp assay; type: cell-based
Chain of Voltage-gated inwardly rectifying potassium channel KCNH2 (Q12809 whole entry): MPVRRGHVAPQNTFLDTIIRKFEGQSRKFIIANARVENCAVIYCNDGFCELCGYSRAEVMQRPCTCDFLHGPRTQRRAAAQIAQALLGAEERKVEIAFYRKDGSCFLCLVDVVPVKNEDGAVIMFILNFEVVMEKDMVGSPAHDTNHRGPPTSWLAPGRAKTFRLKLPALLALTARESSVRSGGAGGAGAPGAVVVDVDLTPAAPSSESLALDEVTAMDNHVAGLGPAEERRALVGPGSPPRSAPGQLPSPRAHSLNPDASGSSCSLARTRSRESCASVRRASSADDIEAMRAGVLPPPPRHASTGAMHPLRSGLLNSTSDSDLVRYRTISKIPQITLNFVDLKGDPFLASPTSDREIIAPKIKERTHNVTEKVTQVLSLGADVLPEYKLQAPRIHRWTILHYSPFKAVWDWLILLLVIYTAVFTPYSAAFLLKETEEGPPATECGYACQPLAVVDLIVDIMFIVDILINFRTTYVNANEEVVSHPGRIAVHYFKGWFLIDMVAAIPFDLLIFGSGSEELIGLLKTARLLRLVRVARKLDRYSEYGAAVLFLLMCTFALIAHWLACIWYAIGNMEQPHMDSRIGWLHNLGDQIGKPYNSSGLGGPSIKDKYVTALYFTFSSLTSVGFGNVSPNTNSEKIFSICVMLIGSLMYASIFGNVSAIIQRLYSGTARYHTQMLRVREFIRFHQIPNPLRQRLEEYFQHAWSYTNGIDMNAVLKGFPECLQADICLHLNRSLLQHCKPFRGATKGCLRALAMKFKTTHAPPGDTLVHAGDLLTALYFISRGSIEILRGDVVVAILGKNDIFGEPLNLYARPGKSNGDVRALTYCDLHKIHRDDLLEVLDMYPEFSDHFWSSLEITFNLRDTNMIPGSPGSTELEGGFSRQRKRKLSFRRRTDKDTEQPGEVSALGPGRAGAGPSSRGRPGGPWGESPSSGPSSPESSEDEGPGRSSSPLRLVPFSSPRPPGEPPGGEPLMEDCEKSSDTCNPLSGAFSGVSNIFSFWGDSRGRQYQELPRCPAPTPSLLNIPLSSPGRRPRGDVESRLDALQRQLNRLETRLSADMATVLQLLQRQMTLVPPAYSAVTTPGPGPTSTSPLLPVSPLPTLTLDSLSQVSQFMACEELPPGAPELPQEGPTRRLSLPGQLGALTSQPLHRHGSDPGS

[10] = Maximum oral bioavailability in Han Wistar rat hepatocytes at 1 uM measured after 2 to 90 mins by LC-MS/MS analysis; type: ADME, Hepatocyte; details: time 2-90 min, read-out: Fmax
[11] = Clearance in rat liver microsomes at 1 uM measured upto 60 mins in presence of NADP generating system by LC-MS/MS analysis; type: ADME, Microsome; details: 1 h
[12] = Lipophilicity, log D of the compound in pH 7.5 MeCN/H2O solution by reversed-phase HPLC analysis; type: physicochemical
Method in brief: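 Indirect reversed-phase HPLC at pH 7.5, calibrated with n-alkan-2-ones C3–C16. Compounds applied as 0.67 mM DMSO stocks in MeCN/H2O (1:1).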

Cynomolgus monkey = test: Suppression of orchiectomy-induced increase in plasma luteinizing hormone level in cynomolgus monkey at 20 mg/kg, po measured up to 24 hrs by RIA; type: functional, Macaca fascicularis; details: time hrs <=24
Method in brief: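 Orchiectomized cynomolgus monkeys given a single oral dose of 20 mg/kg. Plasma LH suppression expressed relative to baseline levels.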

Cytochrome P450 1A2 = target: T2, Cytochrome P450 1A2 (Homo sapiens, UniProt P05177); test: Inhibition of CYP1A2 in human liver microsomes using phenacetin as substrate by LC-MS/MS analysis; type: ADME
T2 sequence (P05177 whole entry): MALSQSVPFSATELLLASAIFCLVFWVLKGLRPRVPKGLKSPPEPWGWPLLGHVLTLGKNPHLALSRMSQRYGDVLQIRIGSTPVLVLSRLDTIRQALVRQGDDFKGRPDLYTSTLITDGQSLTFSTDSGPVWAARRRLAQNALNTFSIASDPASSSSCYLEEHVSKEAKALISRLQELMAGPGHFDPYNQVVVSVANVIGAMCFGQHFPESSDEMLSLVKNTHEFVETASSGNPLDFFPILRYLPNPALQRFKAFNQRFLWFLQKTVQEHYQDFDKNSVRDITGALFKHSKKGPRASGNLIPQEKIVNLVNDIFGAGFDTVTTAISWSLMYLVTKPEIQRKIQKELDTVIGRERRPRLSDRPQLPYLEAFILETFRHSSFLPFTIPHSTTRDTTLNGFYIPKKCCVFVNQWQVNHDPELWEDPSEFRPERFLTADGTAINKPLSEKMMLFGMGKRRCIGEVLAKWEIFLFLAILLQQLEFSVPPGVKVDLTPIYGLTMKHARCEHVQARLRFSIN

[13] = Apparent permeability across basolateral to apical side in human Caco2 cells at 2 uM measured after 2 hrs by LC-MS/MS analysis; type: ADME, cell-based; details: Caco-2; method in brief: as §1
Cannabinoid receptor 1 = Cannabinoid receptor 1 (Homo sapiens, UniProt P21554); test: Inhibition of CB1 receptor (unknown origin)
Chain of Cannabinoid receptor 1 (P21554 whole entry): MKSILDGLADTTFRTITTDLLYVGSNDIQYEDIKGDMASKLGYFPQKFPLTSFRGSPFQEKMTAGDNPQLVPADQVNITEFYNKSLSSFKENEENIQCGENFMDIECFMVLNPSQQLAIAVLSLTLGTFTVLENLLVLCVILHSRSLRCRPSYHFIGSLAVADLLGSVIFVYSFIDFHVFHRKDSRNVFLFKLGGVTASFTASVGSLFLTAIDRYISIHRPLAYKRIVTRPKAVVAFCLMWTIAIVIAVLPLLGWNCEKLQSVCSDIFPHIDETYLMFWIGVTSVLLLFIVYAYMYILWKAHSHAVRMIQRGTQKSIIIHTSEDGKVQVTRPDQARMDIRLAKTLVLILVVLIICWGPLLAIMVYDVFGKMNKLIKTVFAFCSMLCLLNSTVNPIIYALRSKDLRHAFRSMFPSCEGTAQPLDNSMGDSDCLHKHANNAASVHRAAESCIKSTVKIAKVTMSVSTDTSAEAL

[14] = Antagonist activity at cynomolgus monkey GnRH receptor expressed in CHO-K1 cells assessed as inhibition of buserelin-induced response preincubated for 20 mins followed by buserelin addition and measured after 60 mins by TR-FRET assay; type: cell-based; details: Macaca fascicularis
Method in brief: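 Frozen CHO-K1 cells expressing cynomolgus receptor: thawed, 1 h recovery at 37 °C with IP1-d2 tracer. 5000 cells/well in Ham's F12, 20 min preincubation with compound at rt. Buserelin added at 1× EC80 in HEPES stimulation buffer pH 7.4 with LiCl, 60 min at 37 °C. Lysis with Tb-anti-IP1 antibody (1:20), HTRF IP1 read after 60 min. Duplicates, up to 11 concentrations.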

[15] = Maximum oral bioavailability in cynomolgus monkey liver microsomes based well stirred liver model; type: ADME, Macaca fascicularis, Microsome; details: read-out: Fmax
[16] = Aqueous solubility of compound at pH 6.5 incubated for 24 hrs under shaking condition by HPLC-MS/MS analysis; type: physicochemical; details: aqueous solution
Method in brief: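 Compound from 1 mM DMSO solution, pH 6.5 buffer added, shaken 24 h at rt. Filtered, dissolved compound quantified by HPLC-MS/MS.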

[17] = Toxicity in postmenopausal woman at 5 to 450 mg, po administered as single dose using SMEDDS formulation; details: human, in vivo
Homo sapiens = test: Suppression of plasma luteinizing hormone level in postmenopausal woman at 300 mg, po administered as single dose using SMEDDS formulation by ECLIA relative to control; type: functional

## O=C(NCc1ncc(C(F)(F)F)cc1Cl)c1ccc2c(c1)C1(CCS(=O)(=O)CC1)[C@H](C1CC1)N2S(=O)(=O)c1ccc(F)cc1 [BAY-784]
[1]
  half-life: 16 h
[2]
  CLH: 12.2 mL/min/kg
[3]
  CLH: 1.7 mL/min/kg
[4]
  Fh: 93%
Cytochrome P450 2D6
  IC50: > 10 µM
[5]
  IC50: 0.027 µM
Cytochrome P450 3A4
  IC50: > 10 µM
Cytochrome P450 2C9
  IC50: > 10 µM
[6]
  CLH: 5.33 mL/min/kg
[7]
  Papp A→B at 2 h, 2 µM: 1.3 ×10⁻⁶ cm/s
[8]
  IC50: 4.9 µM
[9]
  IC50: > 10 µM
[10]
  Fh at 1 µM: 82%
[11]
  CLH: 6.33 mL/min/kg
[12]
  chromatographic logD: 3.6
Cynomolgus monkey
  Activity: <=60%
Cytochrome P450 1A2
  IC50: > 10 µM
[13]
  Papp B→A at 2 h, 2 µM: 12.9 ×10⁻⁶ cm/s
Cannabinoid receptor 1
  IC50: 3.4 µM
[14]
  IC50: 0.035 µM
[15]
  Fh: 81%
[16]
  solubility at 24 h: 7.1 µg/mL (≈ 10.6 µM)
[17]
  Activity: Non-Toxic
Homo sapiens
  Activity: 49%
